In data set [1] the test system is BV-2. The data set can be described thus: Antiinflammatory activity in mouse BV2 cells assessed as inhibition of LPS-induced NO production after 24 hrs by Griess reaction. The data set is classed as functional, cell-based. The settings on record: BV-2, 24 h. The method in brief: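 Murine BV-2 microglia stimulated with LPS at 100 ng/ml for 24 h with or without compound. Nitrite, a soluble oxidation product of NO, was measured in the culture medium by Griess reaction.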
Background: The Griess reaction detects nitrite, a stable product of nitric oxide.

The test system of data set [2] is BV-2. The data set can be described thus: Antiinflammatory activity in mouse BV2 cells assessed as inhibition of LPS-induced NO production at 10 uM after 24 hrs by Griess reaction. The data set is classed as functional. The following applies: BV-2, 24 h. The procedure, abridged:
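BV-2 microglial cells were activated with 100 ng/ml LPS for 24 h with compound at 10 µM. Medium nitrite was measured by Griess reaction. The value is mean inhibition of NO production relative to the LPS control, from three experiments.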

The target in data set [3] is T1, Nitric oxide synthase, inducible (Mus musculus) (UniProt P29477).
T1 sequence (whole entry): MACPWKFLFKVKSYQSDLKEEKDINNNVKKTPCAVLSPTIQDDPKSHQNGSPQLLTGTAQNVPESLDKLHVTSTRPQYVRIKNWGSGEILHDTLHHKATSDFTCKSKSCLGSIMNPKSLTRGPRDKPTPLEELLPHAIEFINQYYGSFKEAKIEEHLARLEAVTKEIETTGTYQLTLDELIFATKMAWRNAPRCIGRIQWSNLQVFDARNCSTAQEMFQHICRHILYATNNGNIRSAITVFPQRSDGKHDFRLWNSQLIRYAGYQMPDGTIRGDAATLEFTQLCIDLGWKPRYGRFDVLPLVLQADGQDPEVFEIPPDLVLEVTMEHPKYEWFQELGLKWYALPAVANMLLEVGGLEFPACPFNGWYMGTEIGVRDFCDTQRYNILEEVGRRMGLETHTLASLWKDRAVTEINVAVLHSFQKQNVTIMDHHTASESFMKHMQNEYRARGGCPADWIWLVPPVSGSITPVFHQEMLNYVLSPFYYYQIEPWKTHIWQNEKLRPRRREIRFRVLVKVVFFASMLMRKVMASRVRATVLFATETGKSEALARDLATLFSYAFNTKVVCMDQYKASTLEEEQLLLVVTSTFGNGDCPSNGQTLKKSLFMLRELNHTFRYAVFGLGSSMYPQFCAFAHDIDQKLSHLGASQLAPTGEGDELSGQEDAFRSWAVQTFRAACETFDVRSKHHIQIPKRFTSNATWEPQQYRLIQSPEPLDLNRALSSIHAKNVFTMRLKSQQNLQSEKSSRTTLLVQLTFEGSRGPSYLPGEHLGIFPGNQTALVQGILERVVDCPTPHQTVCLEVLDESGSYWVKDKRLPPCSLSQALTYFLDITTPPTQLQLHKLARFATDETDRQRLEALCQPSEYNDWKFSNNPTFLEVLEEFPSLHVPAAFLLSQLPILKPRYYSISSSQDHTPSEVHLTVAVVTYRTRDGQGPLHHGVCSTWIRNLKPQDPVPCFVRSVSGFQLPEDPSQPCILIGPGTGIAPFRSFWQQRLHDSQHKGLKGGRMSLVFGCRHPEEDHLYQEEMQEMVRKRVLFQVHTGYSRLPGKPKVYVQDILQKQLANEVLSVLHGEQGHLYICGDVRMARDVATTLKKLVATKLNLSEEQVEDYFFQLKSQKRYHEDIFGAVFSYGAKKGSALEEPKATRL
Briefly: Inhibition of iNOS activity in LPS-stimulated mouse BV2 cells after 12 hrs. The data set is classed as cell-based. The settings on record: BV-2. The method in brief: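 Intact-cell iNOS activity assay. BV-2 cells (4 × 10⁶) were pre-induced with LPS at 100 ng/ml for 12 h, washed twice with PBS, then replated at 2 × 10⁶ cells/well. They were incubated with various compound concentrations for a further 12 h. Supernatant NO was read by Griess reaction.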

Data set [4] relates to BV-2. The data set can be described thus: Antiinflammatory activity in mouse BV2 cells assessed as inhibition of LPS-induced iNOS protein expression at 10 uM after 6 hrs by Western blotting.
Data set [5] in a line: Cytotoxicity against mouse BV2 cells. The data set is classed as cell-based, BV-2. The settings on record: read-out: INH. The method in brief: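 Viability of murine BV-2 microglia, stimulated with LPS at 100 ng/ml for 24 h with or without compound, was measured by MTT assay.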

Active and inactive are the calls of the source. The calls are words filed in the database; no cut-off is given here.

Usually IC50 stands for the concentration at which inhibition is half-maximal. For orientation: inhibition means the relative decrease from the control value, in per cent. Turning to `Cc1ccc(C2=Nc3ccccc3NC(C)(c3ccc(C)cc3)C2)cc1` (configuration not stated), the IC50 in the data set with BV-2 [1] stood at 14 µM. Besides, in the data set on BV-2 [2], the inhibition at 10 µM came out at 34.6%.
As to `CC1(c2cccs2)CC(c2cccs2)=Nc2ccccc2N1` (configuration not stated), the IC50 with BV-2 [1] was found to be 7 µM. The inhibition at 10 µM with BV-2 [2] turned out to be 70.3%. Also, in data set [3], the inhibition entry is “Active”. Moreover, the inhibition entry in the data set with BV-2 [4] was “inactive”.
As to `CC1(c2ccccc2)CC(c2ccccc2)=Nc2ccccc2N1` (configuration not stated), the IC50 in the data set on BV-2 [1] was determined as 9.4 µM. For the same compound, in the data set on BV-2 [2], the inhibition at 10 µM amounted to 59.8%.
Regarding `CCC1=Nc2ccccc2NC(C)(CC)C1` (configuration not stated), the IC50 in the data set with BV-2 [1] is 15.2 µM. In addition, the inhibition at 10 µM with BV-2 [2] came to 27.4%.
`CC1(c2ccccc2[N+](=O)[O-])CC(c2ccccc2[N+](=O)[O-])=Nc2ccccc2N1` (configuration not stated): in the data set with BV-2 [1], the IC50 is 23.2 µM. The inhibition at 10 µM with BV-2 [2] was 24.9%.
The corresponding values for `CC1=Nc2ccccc2NC(C)(C)C1` are 14.3 µM and 28.6%.
For `CC(C)C1=Nc2ccccc2NC(C)(C(C)C)C1` (configuration not stated), in that order: 16.6 µM and 26.3%.
The corresponding values for `CC1(c2ccsc2)CC(c2ccsc2)=Nc2ccccc2N1` (configuration not stated) are 35.2 µM and 13.2%.
Consider `CC1(c2ccc(Cl)cc2)CC(c2ccc(Cl)cc2)=Nc2ccccc2N1` (configuration not stated), for which the inhibition at 10 µM with BV-2 [2] turned out to be 28.2%. Also, in data set [5], the cytotoxicity stood at 28.2%.
Take `CC1(c2cccc(Cl)c2)CC(c2cccc(Cl)c2)=Nc2ccccc2N1` (configuration not stated): the IC50 in the data set on BV-2 [1] was 23.2 µM. The inhibition at 10 µM in the data set on BV-2 [2] was determined as 21.2%.

For the origin of these results see ChEMBL document CHEMBL1177758, “Anti-neuroinflammatory activity of 1,5-benzodiazepine derivatives” (Bioorg Med Chem Lett, 2010).
